According to PubChem BioAssay AID686919 (Broad Institute, 2013):
Activity calls are given as the source filed them.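 How the source made its calls: active means remaining cruzain activity at or below half of the DMSO control at 10 µM, implied only; inactive means remaining activity above half of control.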

Each molecule was assayed on cruzain (cruzipain) [Trypanosoma cruzi] (assay: cruzain protease inhibitors, dose response, mechanism study for T. cruzi phenotypic hit project, biochemical, dry powder, percent inhibition (AID 686919)). Conditions: recombinant cruzain, Z-Phe-Arg-AMC fluorescence rate; at 10 µM (top of the series).
In short: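 Medium – pH 5.5 acetate buffer with DTT and Triton X-100 · Test system – recombinant cruzain · Read-out basis – AMC release rate normalized to DMSO control wells · Also added – Z-Phe-Arg-AMC, 10 µM · Signal – AMC fluorescence rate, 355/460 nm · Benchmarks – DMSO vehicle control · Times – 5 min preincubation at room temperature, 3 min kinetic read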

Remaining cruzain activity (% of DMSO control), inactive:
CN(C)C(=O)c1cccc(-c2ccc([C@H]3[C@H](CO)N4CCCCN(C(=O)CC5CC5)C[C@@H]34)cc2)c1 83.3%
O=C(C1CCC1)N1CCCCN2[C@@H](CO)[C@H](c3ccc(Br)cc3)[C@@H]2C1 133%
CN(C)C(=O)c1cccc(-c2ccc([C@H]3[C@H](CO)N4CCCCN(C(=O)C5CC5)C[C@@H]34)cc2)c1 104%
CN(C)C(=O)c1cccc(-c2ccc([C@H]3[C@H](CO)N4CCCCN(C(=O)C5CCCCC5)C[C@@H]34)cc2)c1 72.3%
CN(C)C(=O)c1cccc(-c2ccc([C@H]3[C@H](CO)N4CCCCN(C(=O)C5CCC5)C[C@@H]34)cc2)c1 106%
